Results published in ChEMBL document CHEMBL3351267, “Curcuminoid derivatives enhance telomerase activity in an in vitro TRAP assay” (Bioorg Med Chem Lett, 2014).
Active and inactive are the calls of the source. The calls are words filed in the database; no cut-off is given here.

Tests used:
[1] = target: Telomerase reverse transcriptase (Homo sapiens) (UniProt O14746); assay: Activation of human telomerase activity expressed in HEK293T cells incubated for 30 mins by modified TRAP assay; type: cell-based; settings: HEK-293T
Telomerase reverse transcriptase (Homo sapiens), sequence (O14746 whole entry): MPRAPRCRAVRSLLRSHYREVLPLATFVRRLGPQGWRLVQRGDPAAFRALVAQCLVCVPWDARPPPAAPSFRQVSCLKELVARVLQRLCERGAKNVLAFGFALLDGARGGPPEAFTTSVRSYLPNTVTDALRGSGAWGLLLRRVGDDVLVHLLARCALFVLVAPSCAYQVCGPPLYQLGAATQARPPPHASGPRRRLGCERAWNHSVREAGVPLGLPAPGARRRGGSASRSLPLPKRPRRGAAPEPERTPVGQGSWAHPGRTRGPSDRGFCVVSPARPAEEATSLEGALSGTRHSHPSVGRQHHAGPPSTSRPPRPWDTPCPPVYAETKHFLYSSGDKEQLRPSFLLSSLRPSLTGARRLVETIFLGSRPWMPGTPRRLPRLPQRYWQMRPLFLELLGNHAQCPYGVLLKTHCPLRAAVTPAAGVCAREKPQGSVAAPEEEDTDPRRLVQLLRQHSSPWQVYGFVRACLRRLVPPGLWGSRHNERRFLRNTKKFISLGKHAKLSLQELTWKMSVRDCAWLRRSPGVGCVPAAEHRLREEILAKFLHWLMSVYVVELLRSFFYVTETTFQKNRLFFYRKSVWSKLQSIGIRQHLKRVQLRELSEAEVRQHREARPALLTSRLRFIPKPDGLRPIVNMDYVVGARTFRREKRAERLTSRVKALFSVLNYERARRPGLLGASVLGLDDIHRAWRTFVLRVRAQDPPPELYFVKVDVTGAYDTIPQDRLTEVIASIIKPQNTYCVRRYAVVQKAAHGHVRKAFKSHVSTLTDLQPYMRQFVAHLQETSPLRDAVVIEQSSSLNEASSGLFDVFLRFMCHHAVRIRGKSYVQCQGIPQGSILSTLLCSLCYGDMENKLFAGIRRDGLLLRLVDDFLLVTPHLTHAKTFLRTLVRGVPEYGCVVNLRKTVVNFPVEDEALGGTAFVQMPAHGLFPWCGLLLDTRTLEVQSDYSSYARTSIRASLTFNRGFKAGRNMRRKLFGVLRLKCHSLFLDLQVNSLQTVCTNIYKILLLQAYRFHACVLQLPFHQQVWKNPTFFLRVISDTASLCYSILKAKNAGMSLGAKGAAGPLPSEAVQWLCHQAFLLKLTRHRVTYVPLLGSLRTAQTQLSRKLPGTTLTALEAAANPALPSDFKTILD
In short: (§1)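 Telomerase came from crude lysate of HEK293T cells transfected with hTERT and hTR plasmids. MTS primer and compound were incubated in telomerase reaction buffer at 30 °C for 30 min, then removed by two phenol–chloroform extractions. Products were ethanol-precipitated, PCR-amplified with FAM-tagged primer, run on 8% non-denaturing acrylamide and phosphorimaged. Accumulated product intensity was averaged over three independent experiments.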

[2] = target: Telomerase reverse transcriptase (Homo sapiens) (UniProt O14746); assay: Activation of human telomerase activity expressed in HEK293T cells at 20 to 60 uM incubated for 30 mins by modified TRAP assay; type: cell-based; settings: HEK-293T; in short: as §1
[3] = target: Telomerase reverse transcriptase (Homo sapiens) (UniProt O14746); assay: Activation of human telomerase activity expressed in HEK293T cells at 60 uM incubated for 30 mins by modified TRAP assay; type: cell-based; settings: HEK-293T; in short: as §1
[4] = target: Telomerase reverse transcriptase (Homo sapiens) (UniProt O14746); assay: Activation of human telomerase activity expressed in HEK293T cells at 60 uM incubated for 30 mins by modified TRAP assay and phosphorimage analysis; type: cell-based; settings: HEK-293T; in short: as §1
[5] = target: Telomerase reverse transcriptase (Homo sapiens) (UniProt O14746); assay: Activation of human telomerase activity expressed in HEK293T cells assessed as increase in telomer products intensity at 40 uM by modified TRAP assay and phosphorimage analysis; type: cell-based; settings: HEK-293T, TDE = time-dependent effect
In short: (§2)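 This was a time course at 40 µM compound, with the compound-free set run in parallel. The telomerase source was lysate of HEK293T cells transfected with hTERT/hTR. Reactions ran at 30 °C, and 100 µl was withdrawn at set times and heat-stopped at 95 °C for 10 min. Products were purified, PCR-amplified with FAM primer, and separated on 8% non-denaturing gel with phosphorimaging. Intensities came from three independent experiments.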

[6] = target: Telomerase reverse transcriptase (Homo sapiens) (UniProt O14746); assay: Activation of human telomerase activity expressed in HEK293T cells assessed as increase in telomer products intensity incubated for 30 mins by modified TRAP assay; type: cell-based; settings: HEK-293T; in short: as §1
[7] = target: Telomerase reverse transcriptase (Homo sapiens) (UniProt O14746); assay: Activation of human telomerase activity expressed in HEK293T cells assessed as increase in telomer products length incubated for 30 mins by modified TRAP assay; type: cell-based; settings: HEK-293T; in short: as §1
[8] = target: Telomerase reverse transcriptase (Homo sapiens) (UniProt O14746); assay: Activation of human telomerase activity expressed in HEK293T cells assessed as increase in telomer products length at 40 uM by modified TRAP assay and phosphorimage analysis; type: cell-based; settings: HEK-293T, TDE = time-dependent effect; in short: as §2
[9] = target: Telomerase reverse transcriptase (Homo sapiens) (UniProt O14746); assay: Activation of human telomerase activity expressed in HEK293T cells incubated for 30 mins by modified TRAP assay and phosphorimage analysis; type: cell-based; settings: HEK-293T; in short: as §1
[10] = system: Thermus aquaticus; assay: Inhibition of Thermus aquaticus DNA polymerase at 5 uM

Compound	Activity [1]	fold change (FC) [3]	further results
COc1cc(CCC(=O)CC(=O)CCc2ccc(O)c(OC)c2)ccc1O	inactive	–	–
COc1cc(/C=C/C(=O)CC(=O)/C=C/c2ccc(OCCO)c(OC)c2)ccc1OCCO	inactive	–	–
COc1cc(/C=C/C(=O)CC(=O)/C=C/c2ccc(O)c(OC)c2)ccc1O	inactive	–	–
O=C(/C=C/c1ccc(O)cc1)CC(=O)/C=C/c1ccc(O)cc1	inactive	–	–
COc1cc(CC/C=C/C(=O)CCc2ccc(OCCCCC[n+]3ccccc3)c(OC)c2)ccc1OCCCCC[n+]1ccccc1	–	–	Activity [2]: inactive
COc1cc(/C=C/C(=O)CC(=O)/C=C/c2ccc(OCCCCC[n+]3ccccc3)c(OC)c2)ccc1O	–	3	–
COc1cc(/C=C/C(=O)CC(=O)/C=C/c2ccc(OCCCCC[n+]3ccccc3)c(OC)c2)ccc1OCCCCC[n+]1ccccc1	Dose-dependent effect	5	fold change (FC) [4]: < 5; Activity [5]: tde; Activity [6]: Dose-dependent effect; Activity [7]: Dose-dependent effect; Activity [8]: tde; Activity [9]: Dose-dependent effect; inhibition [10]: Active
COc1cc(CCC(O)CC(O)CCc2ccc(O)c(OC)c2)ccc1O (stereo not given)	inactive	–	–
COc1cc(/C=C/C(O)=C/C(=O)/C=C/c2ccc(O)cc2)ccc1O	inactive	–	–
COc1cc(/C=C/C(=O)CC(=O)/C=C/c2ccc(O)cc2)ccc1OCCCCC[n+]1ccccc1	–	3	–
COc1cc(/C=C/C(=O)CC(=O)/C=C/c2ccc(OCCCCC[n+]3ccccc3)cc2)ccc1O	–	3	–
COc1cc(/C=C/c2cc(/C=C/c3ccc(OCCCCC[n+]4ccccc4)c(OC)c3)on2)ccc1OCCCCC[n+]1ccccc1	–	3	–
